HKDC1 inh = inhibitors of human hexokinase HKDC1. Q2TB90. recombinant HKDC1, G6PDH/diaphorase resazurin coupled fluorescence. inhibition, % at 20 µM. 340,000 tested, 0.16% active;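 active = inhibition above about 35% when tested at 20 µM, limit read from the data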;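 also: plate controls were DMSO wells with enzyme for no effect and DMSO wells lacking enzyme for full effect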
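Incubation: 90 min at room temperature in dark / Material: recombinant HKDC1 (HK5) hexokinase enzyme, produced in-house / Quantity: enzyme 5 µg/mL final / Compound: one dose of 20 µM, 1% DMSO / Reagent: glucose and ATP substrates / Buffer or medium: Tris pH 8.0 buffer with MgCl2, Tween-20, BSA, BME / Technique: resorufin fluorescence at 613 nm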
Diaphorase inh = inhibits diaphorase or chemically oxidizes, flagging diaphorase assay artifacts | diaphorase resazurin-to-resorufin fluorescence, NADH, 16 min; bacterial (C. kluyveri) enzyme, not human | inhibition, % at 20 µM | 190,000 tested, 0.69% active;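 active = primary screen inhibition at 20 µM above a set limit, cut at about 50% in these data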;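 also: plate controls were DMSO with full reaction for no effect and wells lacking NADH for full effect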
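material = Clostridium kluyveri diaphorase enzyme | amount = 0.14 U/mL diaphorase, enzyme working solution | schedule = incubation 16 min, room temperature | detection = fluorescence of resorufin formed from resazurin, Ex 544/Em 590 nm | benchmarks = positive control minus NADH, DMSO neutral control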
ATG4B inh = inhibitors of human ATG4B cysteine protease. ATG4B cleavage of LC3-PLA2, NBD-HPC fluorescence, 1 h. inhibition, % at 8.33 µM. 340,000 tested, 0.51% active. AID 504462; in the data active = inhibition above about 40%
Target sequence (Q9Y4P1 whole entry, looked up): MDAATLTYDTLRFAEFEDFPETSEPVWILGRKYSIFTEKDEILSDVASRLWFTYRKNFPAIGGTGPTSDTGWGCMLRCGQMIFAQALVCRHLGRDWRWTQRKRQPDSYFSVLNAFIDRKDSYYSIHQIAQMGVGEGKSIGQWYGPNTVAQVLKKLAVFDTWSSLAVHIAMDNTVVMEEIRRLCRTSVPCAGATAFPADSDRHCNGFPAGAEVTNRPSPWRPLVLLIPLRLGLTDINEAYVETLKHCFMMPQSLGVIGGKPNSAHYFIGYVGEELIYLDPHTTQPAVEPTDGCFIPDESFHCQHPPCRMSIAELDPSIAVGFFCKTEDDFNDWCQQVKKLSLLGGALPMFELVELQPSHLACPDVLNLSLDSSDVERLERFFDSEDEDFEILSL
Diaph act CS = counter-screen for diaphorase-based assays: diaphorase activators and chemical reducers. AID 1229. 190,000 tested, 0.005% active. activation factor at 20 µM. Diaphorase/resazurin coupled assay, resorufin fluorescence, 16 min; active compounds read high; 1 = vehicle wells, 0 = NADH-free wells;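 active = diaphorase activity raised at least twofold by the compound at 20 µM; inactive = activation factor below 2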
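Assay system: bacterial diaphorase enzyme (C. kluyveri) / Input: enzyme 0.07 U/mL final / Medium: 50 mM HEPES pH 7.4 with 4.542 mM MgCl2, 0.005% Tween 20 / Doses: single compound dose of 20 µM, 1% DMSO final / Incubation: 16 min enzyme reaction, ambient temperature / Signal: fluorescence, excitation 544 nm and emission 590 nm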
Fh CTSL1 inh = blocks F. hepatica cathepsin L1 in PFM18AAP counter-screen; AID 1906; 300,000 tested, 0.49% active; inhibition, % at 5.96 µM; recombinant F. hepatica cathepsin L1, Z-Leu-Arg-MCA fluorescence;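 active = inhibition above the mean of all tested compounds plus 3 SD, set per screening campaign, cut at about 17% in these data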;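 also: 0% = plate median of test compound wells and 100% = 1 µM Z-Phe-Ala-diazomethylketone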
* marks the source's active call; other numbers are inactive results. Most compounds without a hit are left out; they make up all but 1.4% or so of the library.

Screening Cc1c(Cl)cccc1NC(=S)NCC(C)C returned HKDC1 inh 0, Diaphorase inh 8, ATG4B inh 36, Diaph act CS 0.9 and Fh CTSL1 inh -3.
Screening CC1=NN(C(C#N)c2ccccc2)C(c2ccccc2)C1 (stereo not given) returned HKDC1 inh 3, ATG4B inh -4 and Fh CTSL1 inh 18*.
Screening CN=C1C([N+](=O)[O-])=CC=C2C1=NC1(CCCCC1)N2O returned HKDC1 inh -12, Diaphorase inh 72*, ATG4B inh -1, Diaph act CS 0.3 and Fh CTSL1 inh 1.
`CN1C(=O)/C(=C/c2ccccc2OCc2ccc(C(=O)O)cc2)NC1=S` gave HKDC1 inh 8, Diaphorase inh 58*, ATG4B inh 11, Diaph act CS 0.4 and Fh CTSL1 inh 6.
For COc1cc(-c2nnc(SCC(=O)N3c4ccccc4Sc4ccccc43)o2)cc(OC)c1OC the results were HKDC1 inh -4, Diaphorase inh 2, ATG4B inh -9, Diaph act CS 1 and Fh CTSL1 inh 4.
COc1cc(CC(=O)OCC(=O)NC2CC2)cc(OC)c1OC was read as HKDC1 inh -12, Diaphorase inh 1, ATG4B inh -5, Diaph act CS 1 and Fh CTSL1 inh 46*.
`Cc1cc(C)nc(Nc2ccc(N3CCOCC3)cc2)n1` gave HKDC1 inh -1, Diaphorase inh 10, ATG4B inh -3, Diaph act CS 0.9 and Fh CTSL1 inh 1.
Screening CC1=CC(C)(C)Nc2ccc(OC(=O)CN3C(=O)c4cccc5cccc(c45)C3=O)cc21 returned HKDC1 inh 26, Diaphorase inh 58*, ATG4B inh 1, Diaph act CS 0.4 and Fh CTSL1 inh -4.
Screening C#CCOCCOCCOCCNc1nc(N2CCN(C(=O)C(Cc3cc4ccccc4[nH]3)n3cc(C(N)Cc4ccc(O)cc4)nn3)CC2)nc(N2CCN(C(=O)C(Cc3cc4ccccc4[nH]3)n3cc(C(N)Cc4ccc(O)cc4)nn3)CC2)n1 (stereo not given) returned HKDC1 inh 2, Diaphorase inh -103, ATG4B inh -5 and Diaph act CS 2*.
`Nc1ccccc1Nc1ccccc1` gave HKDC1 inh 6, Diaphorase inh 27, ATG4B inh 2, Diaph act CS 0.7 and Fh CTSL1 inh 19*.
Screening O=S(=O)(c1ccc(Cl)s1)N1CCc2ccccc2C1 returned HKDC1 inh -8, Diaphorase inh 4, ATG4B inh 11, Diaph act CS 1 and Fh CTSL1 inh 0.
O=C(NCSc1ccnc(SCNC(=O)c2ccccc2)n1)c1ccccc1 was read as HKDC1 inh 5, Diaphorase inh 17, ATG4B inh -10, Diaph act CS 0.8 and Fh CTSL1 inh 19*.
CN(C(=O)CN1C(=O)/C(=C/c2ccccc2F)SC1=S)C1CCS(=O)(=O)C1 (stereo not given) was read as HKDC1 inh -8, ATG4B inh 5 and Fh CTSL1 inh 3.
Screening CC1CCN(c2ccccc2NC(=O)c2ccc(F)cc2)CC1 returned HKDC1 inh 3, Diaphorase inh 12, ATG4B inh 11, Diaph act CS 0.9 and Fh CTSL1 inh 18*.
Screening CN(CC(=O)Nc1cccc(F)c1)CC(=O)N1CCc2ccccc21 returned HKDC1 inh -4 and ATG4B inh 1.
Screening Cc1ccn2c(=O)nc(SCC(=O)N3CCCC3)nc2c1 returned HKDC1 inh 6, ATG4B inh -8 and Fh CTSL1 inh 17*.
For Cc1ccc(C)c(S(=O)(=O)Nc2ccc(C(N)=O)cc2)c1 the results were HKDC1 inh -11, Diaphorase inh 57*, ATG4B inh -7, Diaph act CS 0.4 and Fh CTSL1 inh 5.
N[C@@H](Cc1ccc(O)c(O)c1)C(=O)O was read as HKDC1 inh 2 and ATG4B inh 6.
O=C1CC(NCCC2=CCCCC2)C(=O)N1c1cccc(Cl)c1Cl (stereo not given) was read as Diaphorase inh 21, Diaph act CS 0.8 and Fh CTSL1 inh 18*.
For O=C(CSc1nnc(-c2c[nH]c3ccccc23)o1)NCC1CCCO1 (stereo not given) the results were HKDC1 inh 0 and ATG4B inh -16.
